Compound activity: PubChem, Broad Institute
Hits are enriched below; roughly 2.6% of the tested compounds scored in any of these assays.
rRNA inh HTS: inhibitors of bacterial rRNA selective over humanized ribosomes | hit rate 1.6% among 350,000 | GFP signal change (wild-type ribosome), % (no concentration beside the values) | E. coli WT GFP vs humanized-ribosome RFP mutants, fluorescence, 24 h; hits give low values; DMSO median 0, no signal -100;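 active = significant combined selectivity score with lowered wild-type GFP, culture density cut under 30%, mutant RFP and density less affected; inactive = any of these conditions unmet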
PvdQ acylase: blocks Pseudomonas aeruginosa PvdQ acylase activity; hit rate 0.063% among 340,000; inhibition, % at 10 µM; purified PvdQ acylase, fluorescence plate reader; in the data active = inhibition above about 30%, passing the limit was not always enough; inconclusive = no clear call, values can overlap the other calls;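 also: 0% = vehicle neutral wells and 100% = reference inhibitor wells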
dFosB activator: mouse delta FosB homodimer activation | P13346 | activation, % at 25 µM | hit rate 0.99% among 340,000 | purified delta FosB, TAMRA-CDK5 oligo fluorescence polarization; percent of positive-control signal above neutral wells | AID 493131;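 active = mean activation above about 17%, with every replicate also reaching it, limit read from the data, passing the limit was not always enough; inconclusive = only one of the two conditions met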
Target sequence (P13346 whole entry, looked up): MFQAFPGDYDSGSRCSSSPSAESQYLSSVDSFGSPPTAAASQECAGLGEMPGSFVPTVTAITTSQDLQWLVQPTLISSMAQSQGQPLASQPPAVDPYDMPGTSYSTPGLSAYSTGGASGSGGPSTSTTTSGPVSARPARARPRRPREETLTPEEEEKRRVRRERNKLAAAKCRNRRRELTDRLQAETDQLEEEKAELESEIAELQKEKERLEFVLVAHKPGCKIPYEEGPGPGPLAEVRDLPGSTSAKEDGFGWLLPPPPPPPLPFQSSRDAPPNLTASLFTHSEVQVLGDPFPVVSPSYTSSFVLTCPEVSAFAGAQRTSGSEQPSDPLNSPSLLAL
SR-BI DiI-HDL act: SR-BI HDL lipid transfer activation. CHO ldlA[mSR-BI] cells, DiI-HDL uptake fluorescence, 3 h; 100 = double the neutral-control signal. hit rate 0.096% among 320,000. AID 504775. activation, % at 12.5 µM;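 active = mean replicate activation of at least 60% and every replicate at or above 60%; inconclusive = mean or all-replicate condition met, but not both; inactive = mean below 60% and not all replicates reaching 60%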;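 also: 0% = median plate neutral-control signal and 100% = twice that signal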
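Assay system: LDL receptor-deficient CHO ldlA cells overexpressing murine SR-BI / Medium: BSA-supplemented, HEPES-buffered Ham's F12, pH 7.4 / Probe or stimulus: DiI-labelled HDL at 10 µg/mL final / Timing: compound with DiI-HDL co-incubation, 3 h at 37 °C / Technique: bottom-read cell fluorescence after medium removal, ex 550/em 595 nm / Measure: HDL uptake via cellular fluorescence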
Xi reactivation: activators of X-chromosome reactivation in mouse fibroblasts | XiGFP mouse fibroblasts, % GFP-positive cells imaging, 3 d; cells co-treated with 5-aza-dC sensitizer; scaled so ellipticine positive control = 100% | activation, % at 7.58 µM | hit rate 0.055% among 360,000 | AID 743238;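 active = mean normalized replicate activation at least 10% and every replicate at or above 10%; inconclusive = only one of the two criteria met; inactive = mean below 10% and not all replicates reach 10%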;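 also: 0% = median of on-plate neutral control wells and 100% = ellipticine 6 µM median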
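Schedule: 3 d treatment, 15 min room-temperature fixation; system: 68-5-11 XiGFP fibroblast line; buffer or medium: DMEM plus 5-aza-dC sensitizer; control set: ellipticine 6 µM positive control; compound: one concentration, pinned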
SR-BI DiI inh: mouse SR-BI HDL lipid transfer inhibition | Q61009 | ldlA[mSR-BI] CHO cells, DiI-HDL uptake fluorescence, 3 h | inhibition, % at 12.5 µM | hit rate 0.96% among 320,000;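 active = mean replicate inhibition of at least 70% and a set share of replicates each scoring 70 or more; inconclusive = meets just one of the two criteria; inactive = fails both criteria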;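 also: 0% = median of neutral control wells and 100% = median of positive control wells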
AID977621: wild-type E. coli growth inhibition versus H69 humanized strain – H69 mutant RFP, wild-type GFP, cherry-pick, dose response; shares compounds with rRNA inh HTS; fluorescence, 24 h; activity change, negative = inhibition at 50 µM; 1,900 tested, under 10 active; AID 977621;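 active = Wild-type ribosome reporter drop at least double the humanized mutant ribosome reporter drop, growth loss under a set limit; inconclusive = no clear call, values can overlap the other calls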;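 also: wild-type GFP and H69 mutant RFP strains grown together 50/50 in each well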
AID977628: E. coli growth inhibition, wild-type GFP versus h24 humanized RFP strain, dose response, h24 mutant RFP vs wild-type GFP, cherry-pick; activity change, negative = inhibition at 50 µM; E. coli WT GFP strain growth, fluorescence, 24 h; 1,900 tested, under 10 active; shares compounds with rRNA inh HTS;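 active = compound lowering the normal-ribosome reporter at least twice as much as the humanized-ribosome reporter, growth loss under a set limit; inconclusive = no clear call, values can overlap the other calls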;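 also: wild-type GFP and h24 humanized RFP strains co-cultured 1 to 1 per well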
An asterisk follows results filed as active; ? = inconclusive; / = not tested or not shown.

SMILES	rRNA inh HTS	PvdQ acylase	dFosB activator	SR-BI DiI-HDL act	Xi reactivation	SR-BI DiI inh	AID977621	AID977628
CCOC(=O)CN1C(=O)N[C@@H](c2ccccc2)C(C(=O)OC)=C1C	/	27	4	27	/	-27	/	/
C/C(=N\NC1=NCCN1)c1ccc(N)c([N+](=O)[O-])c1	11	-6	4	19	0	-19	/	/
Cc1cccc(N2CC(C(=O)Nc3ccc(S(=O)(=O)N4CCOCC4)cc3)CC2=O)c1C (stereo not given)	1	5	-7	5	0	-5	/	/
Cc1noc(C)c1NC(=O)N(C)C[C@@H]1OCCCC[C@H](C)Oc2ccc(NC(=O)Nc3ccc4c(c3)OCO4)cc2C(=O)N([C@@H](C)CO)C[C@H]1C	1	/	/	/	-1	/	/	/
O=C(NC(c1ccccc1)c1cnccn1)C1CCN(CCCOc2ccccc2)CC1 (stereo not given)	10	/	/	/	0	/	/	/
CCOC(=O)c1c(C)[nH]c(C)c1S(=O)(=O)NCCN1CCN(c2ccccc2F)CC1	-16*	12	-5	-1	0	1	-6.3	-16
O=C(O)CCN(Cc1ccccc1)S(=O)(=O)c1ccc(Cl)cc1F	-20*	-11	1	27	0	-27	-5.9	?
OCCC1CN(Cc2cnc(-c3ccc(Cl)cc3)nc2)CCN1C1CCCCC1 (stereo not given)	-18*	1	-5	-22	0	22	-2.9	-5.5
O=C(NC12CC3CC(CC(C3)C1)C2)N1CCN(c2ccccn2)CC1	-19	13	-9	3	/	-3	/	/
Nc1nonc1-c1nc2ccccc2n1Cc1ccc(Cl)cc1	/	7	7	-7	/	7	/	/
CNC(=O)Cc1csc2ccc(Cl)cc12	/	-7	3	-4	/	4	/	/
C[C@@H]1CCCCO[C@@H](CN(C)C)[C@@H](C)CN([C@H](C)CO)C(=O)c2cc(NC(=O)Nc3cccc4ccccc34)ccc2O1	1	/	/	/	-1	/	-3.9	?
COc1ccc(NC(=O)N(C)C[C@H]2OCCCC[C@H](C)Oc3ccc(NS(=O)(=O)c4ccc(OC)cc4)cc3C(=O)N([C@@H](C)CO)C[C@H]2C)cc1	-4	/	/	/	0	/	/	/
OC[C@H]1[C@@H](c2ccc(-c3ccc(F)cc3)cc2)[C@@H]2CN(Cc3ccncc3)CCCCN12	1	/	/	/	0	/	/	/
COc1ccccc1NC(=O)N1CCCCN2[C@@H](CO)[C@H](c3ccc(C#Cc4ccccc4)cc3)[C@@H]2C1	-30*	/	/	/	0	/	3.1	/
COc1ccc(-c2c(C)nn3c(NC4CCCC4)cc(C)nc23)cc1OC	-15	-7	-3	-4	0	4	/	/
O=C(COC(=O)C1CC1)Nc1nc(-c2ccc(F)c(F)c2)cs1	-24*	3	0	2	0	-2	-6.5	/
Cc1ccccc1-n1c([C@@H]2C[C@H]2c2ccccc2)n[nH]c1=S	-28*	-21	7	-7	0	7	-18	-4.5
COc1ccc(CNC(=O)/C=C/c2ccc(S(=O)(=O)NCc3ccco3)cc2)cc1OC	/	-20	-12	-35	0	35	/	/
Cc1nn(CC(O)COc2ccc3c(c2)CCC3)c(C)c1Br (stereo not given)	/	-11	0	-16	/	16	/	/
O=C(CN1CCN(c2nc(-c3ccc(Cl)cc3)cs2)CC1)NCc1ccco1	/	5	-6	-53	/	53	/	/
CC(CCc1ccccc1)NC(=O)CNC(=O)COc1ccccc1 (stereo not given)	-14*	2	0	-4	0	4	-15	/
